Screening results deposited in PubChem by Broad Institute.
GSIS activator = GLuc luminescence reporter in INS-1E cells, primary screen for activators of glucose-dependent secretion of insulin. INS-1E GLuc reporter insulin secretion, 2-3 h. activation, % at 16.6 µM. actives 0.61% (n = 370,000). AID 743287;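 active = lowest replicate activation of at least 40%, so every replicate reaches that level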
GSK3A inh = inhibitors of human GSK-3 alpha kinase; ADP-Glo luminescence, 60 min; inhibition, % at 10 µM; actives 0.1% (n = 320,000); P49840;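 active = more than half of replicates show inhibition above 20%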;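 note: GST-tagged GSK-3 alpha with peptide substrate and 25 µM ATP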
HIV Env fusion = blocks HIV Env-driven cell-cell fusion | HeLa-JRFL Env/CEM21 cell fusion, luciferase | inhibition, % at 12.3 µM | actives 1.1% (n = 360,000) | AID 651610;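 active = mean replicate inhibition score of at least 50 and every replicate individually at or above 50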
STK33 kinase inh = human STK33 kinase inhibition. Q9BYT3. actives 0.073% (n = 320,000). inhibition, % at 10 µM. purified STK33, MBP phosphorylation, ADP-Glo luminescence. AID 2661;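 active = inhibition at or above 25%, using the most active replicate where run in duplicate; inactive = inhibition below 25%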
Target sequence (Q9BYT3 whole entry, looked up): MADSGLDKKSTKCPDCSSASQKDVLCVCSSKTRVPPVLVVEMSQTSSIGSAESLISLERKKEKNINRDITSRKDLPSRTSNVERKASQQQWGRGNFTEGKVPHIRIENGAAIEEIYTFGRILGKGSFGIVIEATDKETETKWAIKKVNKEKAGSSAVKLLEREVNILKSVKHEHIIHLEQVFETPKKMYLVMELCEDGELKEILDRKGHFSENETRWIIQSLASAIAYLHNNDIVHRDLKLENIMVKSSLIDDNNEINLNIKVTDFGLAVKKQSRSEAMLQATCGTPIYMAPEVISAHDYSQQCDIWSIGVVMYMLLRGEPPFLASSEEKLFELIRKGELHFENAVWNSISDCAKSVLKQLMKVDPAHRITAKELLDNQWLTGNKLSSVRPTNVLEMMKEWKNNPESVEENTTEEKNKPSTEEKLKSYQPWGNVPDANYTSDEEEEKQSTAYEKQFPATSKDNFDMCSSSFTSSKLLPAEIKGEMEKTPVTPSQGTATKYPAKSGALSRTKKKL
CDK5 p35 inh = CDK5/p35 (human) kinase inhibition; Q00535+Q15078; Recombinant CDK5/p35, ADP-Glo luminescence, 60 min; inhibition, % at 10 µM; actives 0.01% (n = 330,000); AID 488839;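 active = highest replicate inhibition of at least 50% and at least 75% of replicates reaching 50%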
GSK3B inh = blocks human GSK3beta kinase activity | actives 0.038% (n = 300,000) | activity score (negative = inhibition), % at 10 µM | GST-GSK3beta kinase, ADP-Glo luminescence, 60 min; active compounds read low;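 active = more than half of replicate wells score below -50%, meaning over 50% inhibition versus plate controls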
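Test system – GST-tagged human GSK3beta kinase, cell-free · Incubation – 60 min enzyme reaction, room temperature · Signal – ADP-Glo luminescence · Also added – peptide substrate and ATP at 25 µM · Controls – DMSO neutral wells and GW8510 at 20 µM as positive · Buffer or medium – Tris/MgCl2 kinase buffer · Measure – Luminescence-derived activity versus plate DMSO and GW8510 wells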
Large screens that a line does not name were inactive; [ ] = another dose, or the depositor's remark. The list is not random: actives were taken first. Their share in the collection is about 1.4%.

C[C@H]1CCCCO[C@H](CN(C)Cc2ccc(C(F)(F)F)cc2)[C@@H](C)CN([C@@H](C)CO)C(=O)c2cc(NC(=O)c3ccccc3)ccc2O1	HIV Env fusion 59[16.7 µM] (no result: GSK3A inh, STK33 kinase inh, CDK5 p35 inh, GSK3B inh)
c1ccc2c3c([nH]c2c1)-c1[nH]ncc1CC3	STK33 kinase inh 32 (no result: GSIS activator, HIV Env fusion)
C[C@@H]1CCCCO[C@@H](CN(C)Cc2ccc(C(F)(F)F)cc2)[C@H](C)CN([C@@H](C)CO)C(=O)c2cc(NC(=O)Cc3ccccc3)ccc2O1	HIV Env fusion inconclusive (no result: GSK3A inh, STK33 kinase inh, CDK5 p35 inh, GSK3B inh)
COc1cc(/C=N/Nc2ccc(C(F)(F)F)cn2)cc(OC)c1O	none (no result: GSK3A inh, STK33 kinase inh)
COc1ccc2c3c([nH]c2c1)[C@H](CO)N(Cc1ccccc1OC)CC31CN(S(=O)(=O)c2ccccc2)C1	none (no result: GSK3A inh, HIV Env fusion, STK33 kinase inh, CDK5 p35 inh, GSK3B inh)
CCOc1ccc2nc(NCCNC(=O)Nc3cccc(C)c3)c(C#N)cc2c1	GSIS activator 320
COc1ccc(N(C(=O)CCl)C(C(=O)NCCc2ccccc2)c2cccs2)cc1 (configuration not stated)	GSIS activator 53.2 (no result: HIV Env fusion)
CC(C)C[C@@]12C(=O)N(c3cccc(Cl)c3)C(=O)N1[C@H](c1ccc(Br)cc1)[C@@H]1C(=O)N(C(C)(C)C)C(=O)[C@@H]12	HIV Env fusion 90.7 (no result: GSK3B inh)
CCCN1[C@@H]2Cn3c(ccc(-c4ccccc4OC)c3=O)[C@H]1[C@@H](C(=O)NCc1ccccn1)[C@@H]2CO	none (no result: GSK3A inh, STK33 kinase inh, CDK5 p35 inh, GSK3B inh)
C[C@@H]1CN([C@@H](C)CO)C(=O)c2cc(NC(=O)c3ccncc3)ccc2O[C@H]1CN(C)Cc1ccncc1	HIV Env fusion 67[16.7 µM] (no result: GSK3A inh, STK33 kinase inh, CDK5 p35 inh, GSK3B inh)
C=CCSc1nc(=O)n2ccccc2n1	none
CCn1c(SCC(=O)Nc2ccc3c(c2)oc2ccccc23)nnc1-c1ccc(N)cc1	GSIS activator 73
CCCCCC(O)CCCC(=O)O (configuration not stated)	none (no result: GSK3A inh, STK33 kinase inh, GSK3B inh)
CC(C)NC(=O)N(C)C[C@@H]1Oc2c(N)cccc2C(=O)N(C)C[C@@H]1C	none (no result: GSK3A inh, HIV Env fusion, STK33 kinase inh, CDK5 p35 inh, GSK3B inh)
Cc1csc2ncnc(NNC(=O)c3ccc(Cl)cc3)c12	HIV Env fusion 65.7 (no result: GSIS activator)
CCC/C=C/c1ccc(CN2C(C)C(=O)N(Cc3cn(CC4CCCCC4)nn3)CCS2(=O)=O)cc1 (configuration not stated)	none (no result: GSK3A inh, STK33 kinase inh, CDK5 p35 inh, GSK3B inh)
CCCNC(=O)N(C)C[C@@H]1Oc2ncc(C3=CCCC3)cc2C(=O)N([C@H](C)CO)C[C@H]1C	none (no result: GSK3A inh, STK33 kinase inh, CDK5 p35 inh, GSK3B inh)
CCCN1[C@@H]2c3ccc(-c4cccnc4)c(=O)n3C[C@@H]2[C@@H](CO)[C@@H]1C(=O)OC	none (no result: GSK3A inh, HIV Env fusion, STK33 kinase inh, CDK5 p35 inh, GSK3B inh)
Cc1cccc(CNc2ncnc3ccc(-c4ccc5c(c4)OCCO5)cc23)c1	HIV Env fusion 80 (no result: GSK3B inh)
N/C(=N\OC(=O)COc1ccc(Cl)cc1)c1cccnc1	none (no result: GSK3A inh, HIV Env fusion, STK33 kinase inh)
CCOc1ccc(OCc2cccc(C(=O)N/N=C/c3cccnc3)c2)cc1	HIV Env fusion 69
C[C@H](CO)N1C[C@H](C)[C@@H](CN(C)Cc2ccc3c(c2)OCO3)Oc2c(NS(=O)(=O)c3ccc(Cl)cc3)cccc2C1=O	none (no result: GSK3A inh, HIV Env fusion, STK33 kinase inh, CDK5 p35 inh, GSK3B inh)
COc1ccc(CN(C)C[C@H]2Oc3ccc(NC(=O)Nc4ccc5c(c4)OCO5)cc3C(=O)N([C@@H](C)CO)C[C@H]2C)cc1	none (no result: GSK3A inh, STK33 kinase inh, CDK5 p35 inh, GSK3B inh)
O=C(c1cnccn1)N1CC[C@H]2[C@H](CO)Nc3ccc(-c4ccccc4F)cc3[C@H]21	none (no result: GSK3A inh, HIV Env fusion, STK33 kinase inh, CDK5 p35 inh, GSK3B inh)
O=C(C1CCC1)N1CC2(C1)[C@@H](c1ccccc1)[C@@H](CO)N2Cc1cncnc1	none (no result: GSK3A inh, HIV Env fusion, STK33 kinase inh, CDK5 p35 inh, GSK3B inh)
C[C@@H]1CCCCO[C@@H](CN(C)C(=O)C2CCCCC2)[C@H](C)CN([C@@H](C)CO)C(=O)c2cc(NC(=O)Nc3ccc4c(c3)OCO4)ccc2O1	none (no result: GSK3A inh, STK33 kinase inh, CDK5 p35 inh, GSK3B inh)
COc1ccc2c3c([nH]c2c1)[C@@H](CO)N(C(=O)CN(C)C)CC31CN(Cc2ccncc2)C1	none (no result: GSK3A inh, HIV Env fusion, STK33 kinase inh, CDK5 p35 inh, GSK3B inh)
Cc1nc2ccc(NS(=O)(=O)c3ccc(C)c(C)c3)cc2s1	HIV Env fusion 71.4 (no result: GSIS activator)
Cc1cccc(NC(=O)c2ccc(S(=O)(=O)N3CCCCCC3)cc2)n1	none
CCCNC(=O)N1[C@H](C#N)[C@H](c2ccc(-c3cccnc3)cc2)[C@@H]1CO	HIV Env fusion 63.9[16.7 µM] (no result: GSK3A inh, STK33 kinase inh, CDK5 p35 inh, GSK3B inh)
CCCCCCCCN1C(=O)[C@@H](CC(=O)N2CCN(C(=O)C3CC3)CC2)C[C@@]2(C(=O)OC)C1=C[C@H](C1CCCC1)O[C@@H]2C	GSIS activator 72, HIV Env fusion inconclusive (no result: GSK3A inh, STK33 kinase inh, CDK5 p35 inh, GSK3B inh)
Cc1onc(-c2ccccc2)c1C(=O)Nc1sc2c(c1C#N)CCC2	HIV Env fusion 66.5 (no result: GSK3A inh, STK33 kinase inh)
CCN(C1CCCCC1)S(=O)(=O)c1ccc(S(=O)(=O)NCCc2ccncc2)cc1	none (no result: GSIS activator)
Cc1ccc(N(NC(=O)C(O)(c2ccccc2)c2ccccc2)C(=O)CCl)cc1	GSIS activator 82.0, HIV Env fusion 70.2
COc1cc2c(cc1OC)C(c1ccc(-c3ccc(Cl)cc3Cl)o1)=NCC2	HIV Env fusion 98 (no result: GSIS activator)
C[C@@H]1CN([C@@H](C)CO)C(=O)c2cc(C#CCc3ccccc3)cnc2O[C@@H]1CN(C)C(=O)C1CC1	none (no result: GSK3A inh, STK33 kinase inh, CDK5 p35 inh, GSK3B inh)
C[C@H](CO)N1C[C@H](C)[C@@H](CN(C)Cc2ccncc2)Oc2ccc(NC(=O)c3ccncc3)cc2C1=O	none (no result: GSK3A inh, STK33 kinase inh, CDK5 p35 inh, GSK3B inh)
CNC[C@H]1Oc2c(NC(=O)Cc3ccccc3)cccc2C(=O)N([C@H](C)CO)C[C@@H]1C	none (no result: GSK3A inh, HIV Env fusion, STK33 kinase inh, CDK5 p35 inh, GSK3B inh)
Cc1ccc(-n2c(SCC(=O)N3CCOCC3)nnc2-c2cccnc2)cc1C	none (no result: GSIS activator, HIV Env fusion)
CCNc1nn2ccccc2c1/C=C(\C#N)C(=O)OCC	GSIS activator 66
Cc1cccn2c(=O)nc(SCC(=O)N3CCCCC3)nc12	GSIS activator 43.2
Cc1ccc(-n2nc3ccc(NC(=O)c4ccco4)cc3n2)cc1	GSIS activator 65 (no result: HIV Env fusion)
C[C@@H]1CN([C@@H](C)CO)C(=O)c2cc(NC(=O)NC3CCCCC3)ccc2O[C@@H](C)CCCCO[C@@H]1CN(C)CC1CCCCC1	none (no result: GSK3A inh, STK33 kinase inh, CDK5 p35 inh, GSK3B inh)
